The source made the active and inactive calls. The rule behind the calls is not given here.
Assays:
[1] = system: KU812; assay: Antiproliferative activity against human KU812 cells expressing wild type p53 after 72 hrs by CellTitre-Glo assay; type: functional, cell-based
In short: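 Cell lines exposed to compound for 72 h; viability read by CellTiter-Glo and IC50 derived. p53 coding-region mutation status of each line established by direct sequencing.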

[2] = Antitumor activity against human SJSA1 cells xenografted in nude mouse assessed as tumor growth inhibition at 200 mg/kg, po qd administered with cycle of 3 days on, 4 days off for 30 days relative to control; type: functional; settings: SJSA-1, po, read-out: TGI
In short: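 Nude mice bearing SJSA-1 osteosarcoma xenografts, n = 5 per group. Oral dosing in 20% HPBCD, given either intermittently (daily, 3 days on/4 days off) or continuously daily. Body weight was monitored against a vehicle control group.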

Q: Which Activity [1] does the source give for `CCC[C@H]1N(C(=O)c2cnccc2C(F)(F)F)CCC[C@@]1(Oc1csc(C(F)(F)F)c1)C(=O)N1CCN(c2ccccc2OCCCC(=O)O)CC1` here?
A: Active

Q: What about the inhibition in vivo at 200 mg/kg [2] of the same compound?
A: 49%

— ChEMBL document CHEMBL3804796, “Discovery of Novel 3,3-Disubstituted Piperidines as Orally Bioavailable, Potent, and Efficacious HDM2-p53 Inhibitors” (ACS Med Chem Lett, 2016)
